As usually defined, the inhibition is the percentage by which the read-out fell short of the control. The low end stands for a weak effect, the high end for a strong effect.

For 10 compounds, inhibition results are on record in ChEMBL document CHEMBL1165965, “Synthesis and structure-activity relationships of 1,2,3,4-tetrahydropyrido[2,3-b]pyrazines as potent and selective inhibitors of the anaplastic lymphoma kinase” (Bioorg Med Chem, 2010).

A value given as a limit tells only on which side of the number the result lay.

For experiment [1], the target named is MAP kinase-activated protein kinase 2 (Homo sapiens) (UniProt P49137). The experiment in a line: Inhibition of MAPKAPK2 at 1 uM.
MAP kinase-activated protein kinase 2 (Homo sapiens), sequence (P49137 whole entry, looked up): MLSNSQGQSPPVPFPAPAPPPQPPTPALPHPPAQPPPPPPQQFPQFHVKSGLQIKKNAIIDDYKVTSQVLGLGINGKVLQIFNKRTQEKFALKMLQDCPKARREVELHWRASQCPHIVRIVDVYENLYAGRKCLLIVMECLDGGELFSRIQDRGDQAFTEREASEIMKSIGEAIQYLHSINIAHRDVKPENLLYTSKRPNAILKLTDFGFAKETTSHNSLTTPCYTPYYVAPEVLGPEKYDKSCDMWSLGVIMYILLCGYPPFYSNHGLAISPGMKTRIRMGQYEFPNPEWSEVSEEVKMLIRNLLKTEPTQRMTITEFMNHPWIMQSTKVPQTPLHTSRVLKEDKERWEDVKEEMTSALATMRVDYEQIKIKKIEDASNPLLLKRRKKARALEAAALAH
Experiment [2] concerns the target Serine/threonine-protein kinase MRCK beta (Homo sapiens) (UniProt Q9Y5S2). The experiment in a line: Inhibition of MRCKB at 1 uM.
The subject of experiment [3] is Phosphatidylinositol 4,5-bisphosphate 3-kinase catalytic subunit alpha isoform (Homo sapiens), P42336 [C420R]. Briefly: Inhibition of PIK3CA C420R mutant at 1 uM.
In experiment [4] the test system is Phosphatidylinositol 4,5-bisphosphate 3-kinase catalytic subunit alpha isoform (Homo sapiens), P42336 [M1043I]. The experiment in a line: Inhibition of PIK3CA M1043I mutant at 1 uM.
Phosphatidylinositol 4,5-bisphosphate 3-kinase catalytic subunit alpha isoform (Homo sapiens), P42336 [M1043I], sequence (P42336 whole entry M1043I, canonical isoform): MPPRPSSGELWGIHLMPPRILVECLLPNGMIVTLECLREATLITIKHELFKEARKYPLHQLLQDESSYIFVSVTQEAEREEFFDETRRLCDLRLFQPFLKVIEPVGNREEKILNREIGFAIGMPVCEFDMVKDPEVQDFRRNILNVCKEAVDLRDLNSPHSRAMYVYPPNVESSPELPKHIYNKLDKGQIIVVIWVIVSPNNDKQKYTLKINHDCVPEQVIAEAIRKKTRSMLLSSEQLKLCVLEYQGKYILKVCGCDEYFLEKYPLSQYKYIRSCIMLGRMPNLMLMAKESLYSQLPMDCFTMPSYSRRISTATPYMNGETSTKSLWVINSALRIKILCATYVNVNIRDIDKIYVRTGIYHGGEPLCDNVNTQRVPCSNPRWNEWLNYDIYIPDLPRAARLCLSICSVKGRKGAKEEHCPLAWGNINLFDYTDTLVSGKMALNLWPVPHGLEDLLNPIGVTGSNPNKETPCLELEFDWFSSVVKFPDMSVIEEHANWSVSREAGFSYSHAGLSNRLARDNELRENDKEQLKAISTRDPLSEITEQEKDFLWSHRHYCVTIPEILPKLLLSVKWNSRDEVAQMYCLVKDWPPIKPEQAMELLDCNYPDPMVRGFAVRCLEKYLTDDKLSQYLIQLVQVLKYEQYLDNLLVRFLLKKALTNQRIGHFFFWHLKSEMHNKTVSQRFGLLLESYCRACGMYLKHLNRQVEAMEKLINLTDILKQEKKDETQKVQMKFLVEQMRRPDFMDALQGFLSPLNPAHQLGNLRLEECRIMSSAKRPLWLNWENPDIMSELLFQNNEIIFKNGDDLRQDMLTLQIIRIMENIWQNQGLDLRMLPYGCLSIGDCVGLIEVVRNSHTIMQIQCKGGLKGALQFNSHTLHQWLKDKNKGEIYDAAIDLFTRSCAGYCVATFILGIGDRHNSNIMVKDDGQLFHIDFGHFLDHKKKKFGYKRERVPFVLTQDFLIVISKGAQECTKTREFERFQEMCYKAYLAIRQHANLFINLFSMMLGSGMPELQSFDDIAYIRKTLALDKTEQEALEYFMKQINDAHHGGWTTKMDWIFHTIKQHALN
Experiment [5] concerns the target Serine/threonine-protein kinase pim-1 (Homo sapiens) (UniProt P11309). Briefly: Inhibition of PIM1 at 1 uM.
Experiment [6] has as its target TRAF2 and NCK-interacting protein kinase (Homo sapiens) (UniProt Q9UKE5). The experiment in a line: Inhibition of TNIK at 1 uM. In outline: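 Single-concentration screen on the Ambit KINOMEscan platform, run against a panel of 250–400 kinases. Per-kinase inhibition was also summarized as S(90), the fraction of kinases inhibited by more than 90%.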
Experiment [7] deals with T1, Mitogen-activated protein kinase kinase kinase 6 (Homo sapiens) (UniProt O95382).
T1 sequence (whole entry): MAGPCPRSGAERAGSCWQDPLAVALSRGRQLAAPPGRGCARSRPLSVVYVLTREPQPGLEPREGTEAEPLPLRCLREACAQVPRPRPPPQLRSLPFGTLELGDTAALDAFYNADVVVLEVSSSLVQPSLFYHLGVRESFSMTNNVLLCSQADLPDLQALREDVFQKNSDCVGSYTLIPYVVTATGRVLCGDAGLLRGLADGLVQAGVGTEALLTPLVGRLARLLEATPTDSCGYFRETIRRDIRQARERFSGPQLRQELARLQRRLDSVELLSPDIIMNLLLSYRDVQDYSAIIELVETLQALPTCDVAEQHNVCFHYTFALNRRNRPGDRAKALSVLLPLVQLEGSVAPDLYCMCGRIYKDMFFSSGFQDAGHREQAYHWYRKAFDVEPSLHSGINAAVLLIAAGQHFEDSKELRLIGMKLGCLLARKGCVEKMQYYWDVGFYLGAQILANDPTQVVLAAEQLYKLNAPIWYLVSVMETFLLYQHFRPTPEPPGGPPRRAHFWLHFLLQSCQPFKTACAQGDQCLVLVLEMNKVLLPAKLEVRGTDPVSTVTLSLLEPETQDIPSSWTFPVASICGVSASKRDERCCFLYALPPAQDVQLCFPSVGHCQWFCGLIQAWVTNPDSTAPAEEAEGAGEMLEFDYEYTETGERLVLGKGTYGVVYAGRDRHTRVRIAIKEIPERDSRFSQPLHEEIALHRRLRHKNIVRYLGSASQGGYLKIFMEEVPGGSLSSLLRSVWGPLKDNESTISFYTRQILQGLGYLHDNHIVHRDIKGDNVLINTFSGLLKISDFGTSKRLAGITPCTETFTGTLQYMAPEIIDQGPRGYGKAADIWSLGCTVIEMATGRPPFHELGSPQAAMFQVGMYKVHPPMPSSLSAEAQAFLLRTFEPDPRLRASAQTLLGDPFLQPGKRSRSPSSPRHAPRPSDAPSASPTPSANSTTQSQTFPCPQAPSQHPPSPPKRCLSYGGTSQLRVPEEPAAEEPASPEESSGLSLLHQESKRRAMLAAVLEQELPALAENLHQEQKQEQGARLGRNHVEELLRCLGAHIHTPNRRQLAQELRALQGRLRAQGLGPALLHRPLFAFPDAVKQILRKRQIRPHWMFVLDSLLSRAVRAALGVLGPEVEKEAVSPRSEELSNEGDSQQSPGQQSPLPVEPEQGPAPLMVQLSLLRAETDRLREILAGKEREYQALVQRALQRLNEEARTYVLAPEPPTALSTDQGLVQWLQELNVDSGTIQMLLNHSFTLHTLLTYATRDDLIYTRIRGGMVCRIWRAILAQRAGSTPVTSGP
The experiment in a line: Inhibition of ASK2 at 1 uM.

Experiment [8] addresses Casein kinase I isoform gamma-3 (Homo sapiens) (UniProt Q9Y6M4). Briefly: Inhibition of CSNK1G3 at 1 uM. A digest of the protocol:
(§1)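 Single-concentration screen using Ambit Bioscience KINOMEscan technology across a panel of 250–400 kinases. Per-kinase inhibition from this screen was summarized as S(90), the fraction of kinases inhibited by more than 90%.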

The target of experiment [9] is Casein kinase II subunit alpha' (Homo sapiens) (UniProt P19784). Briefly: Inhibition of CSNK2A2 at 1 uM. In outline: as §1
Experiment [10] deals with T2, Ephrin type-B receptor 1 (Homo sapiens) (UniProt P54762).
T2 sequence (whole entry): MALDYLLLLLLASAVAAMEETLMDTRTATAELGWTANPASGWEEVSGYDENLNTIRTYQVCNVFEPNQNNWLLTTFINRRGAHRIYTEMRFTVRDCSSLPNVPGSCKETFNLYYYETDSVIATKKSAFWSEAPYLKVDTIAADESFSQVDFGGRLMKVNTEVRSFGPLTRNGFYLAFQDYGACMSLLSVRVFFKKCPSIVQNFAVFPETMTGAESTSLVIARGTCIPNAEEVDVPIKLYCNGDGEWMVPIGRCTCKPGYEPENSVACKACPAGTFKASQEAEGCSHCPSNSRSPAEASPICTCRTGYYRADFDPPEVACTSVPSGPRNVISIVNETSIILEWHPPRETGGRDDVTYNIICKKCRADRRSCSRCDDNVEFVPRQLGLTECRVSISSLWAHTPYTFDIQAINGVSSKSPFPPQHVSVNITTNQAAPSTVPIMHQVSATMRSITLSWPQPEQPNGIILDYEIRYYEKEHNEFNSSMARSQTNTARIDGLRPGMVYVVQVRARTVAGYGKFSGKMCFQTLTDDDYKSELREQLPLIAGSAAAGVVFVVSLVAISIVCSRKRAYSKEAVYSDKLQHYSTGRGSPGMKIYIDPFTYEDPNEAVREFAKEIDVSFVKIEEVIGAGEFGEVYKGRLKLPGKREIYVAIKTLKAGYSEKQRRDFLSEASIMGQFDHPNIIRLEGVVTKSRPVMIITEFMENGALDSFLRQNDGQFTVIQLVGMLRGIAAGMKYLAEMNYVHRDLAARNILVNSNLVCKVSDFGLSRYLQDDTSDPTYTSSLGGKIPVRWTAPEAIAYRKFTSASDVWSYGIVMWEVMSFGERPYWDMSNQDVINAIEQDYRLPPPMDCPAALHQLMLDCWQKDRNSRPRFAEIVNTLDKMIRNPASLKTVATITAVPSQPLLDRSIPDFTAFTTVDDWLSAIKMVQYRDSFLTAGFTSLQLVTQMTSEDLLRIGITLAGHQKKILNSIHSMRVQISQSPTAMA
Briefly: Inhibition of EPHB1 at 1 uM. In outline: as §1

Experiment [11] addresses Receptor tyrosine-protein kinase erbB-2 (Homo sapiens) (UniProt P04626). Briefly: Inhibition of ERBB2 at 1 uM. In outline: as §1
The target in experiment [12] is Homeodomain-interacting protein kinase 2 (Homo sapiens) (UniProt Q9H2X6). The experiment in a line: Inhibition of HIPK2 at 1 uM.

Serine/threonine-protein kinase MRCK beta (Homo sapiens), sequence (Q9Y5S2 whole entry, canonical isoform): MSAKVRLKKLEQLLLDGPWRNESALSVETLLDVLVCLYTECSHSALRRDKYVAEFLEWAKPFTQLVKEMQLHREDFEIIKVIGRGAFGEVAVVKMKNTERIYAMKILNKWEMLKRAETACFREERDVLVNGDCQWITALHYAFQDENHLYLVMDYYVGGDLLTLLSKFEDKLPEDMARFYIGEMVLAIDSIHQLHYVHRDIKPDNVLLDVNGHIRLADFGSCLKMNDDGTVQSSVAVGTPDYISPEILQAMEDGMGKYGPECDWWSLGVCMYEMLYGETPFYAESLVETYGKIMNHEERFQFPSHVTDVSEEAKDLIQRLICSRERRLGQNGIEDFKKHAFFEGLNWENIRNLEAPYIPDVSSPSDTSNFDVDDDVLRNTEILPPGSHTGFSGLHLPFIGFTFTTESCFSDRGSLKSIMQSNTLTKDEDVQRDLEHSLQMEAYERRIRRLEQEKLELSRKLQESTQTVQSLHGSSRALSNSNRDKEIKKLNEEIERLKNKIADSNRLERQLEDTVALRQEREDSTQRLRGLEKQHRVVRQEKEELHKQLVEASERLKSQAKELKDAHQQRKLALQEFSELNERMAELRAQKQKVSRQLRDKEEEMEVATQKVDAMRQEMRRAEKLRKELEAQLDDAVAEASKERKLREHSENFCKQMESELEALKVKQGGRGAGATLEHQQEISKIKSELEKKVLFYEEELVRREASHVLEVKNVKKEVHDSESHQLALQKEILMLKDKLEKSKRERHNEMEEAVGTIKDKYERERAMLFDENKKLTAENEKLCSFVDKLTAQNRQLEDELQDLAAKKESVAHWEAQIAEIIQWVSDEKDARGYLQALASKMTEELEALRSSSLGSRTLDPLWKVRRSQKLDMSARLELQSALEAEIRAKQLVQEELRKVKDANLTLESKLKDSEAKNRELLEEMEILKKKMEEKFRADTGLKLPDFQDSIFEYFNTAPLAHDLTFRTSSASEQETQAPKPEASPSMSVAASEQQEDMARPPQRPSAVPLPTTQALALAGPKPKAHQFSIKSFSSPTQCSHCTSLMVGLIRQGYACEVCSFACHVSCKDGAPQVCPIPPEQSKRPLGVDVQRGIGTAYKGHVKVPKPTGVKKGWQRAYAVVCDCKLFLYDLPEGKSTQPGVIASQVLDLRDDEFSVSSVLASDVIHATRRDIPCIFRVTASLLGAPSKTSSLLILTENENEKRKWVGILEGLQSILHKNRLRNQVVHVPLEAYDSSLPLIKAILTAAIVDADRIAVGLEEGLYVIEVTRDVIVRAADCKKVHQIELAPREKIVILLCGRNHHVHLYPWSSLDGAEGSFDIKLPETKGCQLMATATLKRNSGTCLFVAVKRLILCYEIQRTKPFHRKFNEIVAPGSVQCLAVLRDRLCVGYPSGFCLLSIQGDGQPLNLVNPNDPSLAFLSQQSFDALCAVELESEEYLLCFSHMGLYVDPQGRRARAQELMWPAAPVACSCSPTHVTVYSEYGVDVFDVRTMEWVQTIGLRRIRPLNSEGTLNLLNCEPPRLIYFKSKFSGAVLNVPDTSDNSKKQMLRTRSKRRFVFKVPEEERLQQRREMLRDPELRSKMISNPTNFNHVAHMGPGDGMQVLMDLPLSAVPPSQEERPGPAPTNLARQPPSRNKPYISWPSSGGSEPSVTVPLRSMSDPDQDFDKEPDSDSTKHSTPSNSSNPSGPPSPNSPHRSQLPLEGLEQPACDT
Receptor tyrosine-protein kinase erbB-2 (Homo sapiens), sequence (P04626 whole entry): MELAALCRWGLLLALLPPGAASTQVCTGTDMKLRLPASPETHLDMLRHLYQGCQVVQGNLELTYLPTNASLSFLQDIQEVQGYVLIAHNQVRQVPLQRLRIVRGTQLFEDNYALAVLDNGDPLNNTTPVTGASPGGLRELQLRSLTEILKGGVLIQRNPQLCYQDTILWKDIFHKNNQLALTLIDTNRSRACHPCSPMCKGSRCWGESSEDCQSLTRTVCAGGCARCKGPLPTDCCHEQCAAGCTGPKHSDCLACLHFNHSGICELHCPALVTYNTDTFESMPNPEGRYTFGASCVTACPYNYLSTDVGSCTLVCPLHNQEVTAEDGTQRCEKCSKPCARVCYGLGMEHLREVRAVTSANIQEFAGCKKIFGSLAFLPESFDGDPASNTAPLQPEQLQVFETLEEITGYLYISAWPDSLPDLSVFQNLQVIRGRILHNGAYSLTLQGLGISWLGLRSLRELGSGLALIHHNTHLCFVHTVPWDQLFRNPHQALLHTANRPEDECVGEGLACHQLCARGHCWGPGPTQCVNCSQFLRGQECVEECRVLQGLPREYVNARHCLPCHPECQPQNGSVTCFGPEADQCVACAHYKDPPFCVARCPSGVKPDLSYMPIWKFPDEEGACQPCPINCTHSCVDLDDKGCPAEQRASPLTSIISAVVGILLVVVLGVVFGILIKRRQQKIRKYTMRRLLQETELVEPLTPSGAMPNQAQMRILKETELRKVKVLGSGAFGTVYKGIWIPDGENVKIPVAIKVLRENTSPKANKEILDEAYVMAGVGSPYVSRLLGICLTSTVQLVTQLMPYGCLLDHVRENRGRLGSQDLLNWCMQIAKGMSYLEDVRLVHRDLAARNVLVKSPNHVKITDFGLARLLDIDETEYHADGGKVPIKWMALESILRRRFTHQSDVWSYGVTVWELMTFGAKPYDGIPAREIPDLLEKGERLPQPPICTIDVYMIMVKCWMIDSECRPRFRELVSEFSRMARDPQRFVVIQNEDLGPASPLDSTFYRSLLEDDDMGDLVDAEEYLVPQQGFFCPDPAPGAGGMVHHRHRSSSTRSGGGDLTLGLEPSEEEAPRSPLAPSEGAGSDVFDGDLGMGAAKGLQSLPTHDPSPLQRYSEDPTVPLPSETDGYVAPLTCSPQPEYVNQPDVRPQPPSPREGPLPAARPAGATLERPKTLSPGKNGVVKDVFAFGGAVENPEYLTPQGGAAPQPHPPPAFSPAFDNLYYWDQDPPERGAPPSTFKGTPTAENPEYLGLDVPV
Casein kinase I isoform gamma-3 (Homo sapiens), sequence (Q9Y6M4 whole entry, looked up, canonical isoform): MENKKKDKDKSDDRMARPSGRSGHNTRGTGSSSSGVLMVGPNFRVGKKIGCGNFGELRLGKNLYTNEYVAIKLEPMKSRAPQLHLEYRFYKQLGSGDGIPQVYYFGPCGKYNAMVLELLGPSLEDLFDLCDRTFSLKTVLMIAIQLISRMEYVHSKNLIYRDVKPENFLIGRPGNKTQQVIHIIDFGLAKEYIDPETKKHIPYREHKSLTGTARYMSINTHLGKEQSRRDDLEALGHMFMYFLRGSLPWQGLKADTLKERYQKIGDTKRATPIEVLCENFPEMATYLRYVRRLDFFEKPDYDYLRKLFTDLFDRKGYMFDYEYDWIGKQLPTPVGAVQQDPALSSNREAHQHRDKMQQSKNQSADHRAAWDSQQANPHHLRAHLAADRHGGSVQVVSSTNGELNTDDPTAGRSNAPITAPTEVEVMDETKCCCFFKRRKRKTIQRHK
Phosphatidylinositol 4,5-bisphosphate 3-kinase catalytic subunit alpha isoform (Homo sapiens), P42336 [C420R], sequence (P42336 whole entry C420R, canonical isoform): as the sequence (P42336 whole entry M1043I, canonical isoform) above, with C420R, I1043M counted along it

As for `FC(F)(F)c1ccc(Cl)cc1CN1CCNc2ncc(-c3ccnc(N4CCNCC4)c3)cc21`, the inhibition in experiment [1], in experiment [2], in experiment [3], in experiment [4], in [5] and in [6] was below 50% each time. The inhibition in [7], in experiment [8], in [9], in experiment [10], in [11] and in experiment [12] was below 50% throughout.
Take `CN1CCN(c2ccc(-c3cnc4c(c3)N(Cc3cc(Cl)ccc3Cl)CCN4)cn2)CC1`: the inhibition in [1], in [2], in experiment [3], in experiment [4], in [5] and in experiment [6] was below 50% each time. Further, the inhibition in [7], in [8], in experiment [9], in [10], in [11] and in [12] was below 50% in each case.
With `COC1CCN(C(=O)c2ccc(-c3cnc4c(c3)N(Cc3cc(Cl)ccc3C(F)(F)F)CCN4)cc2)CC1`, the inhibition in experiment [2], in experiment [5], in [6], in experiment [7], in experiment [8] and in [9] was below 50% each time. Also, the inhibition in experiment [10] and in [11] was below 50% throughout.
With `O=C(c1ccc(-c2cnc3c(c2)N(Cc2cc(Cl)ccc2C(F)(F)F)CCN3)cc1)N1CCCCC1`, the inhibition in experiment [2], in experiment [5], in experiment [6], in experiment [8], in [9] and in [10] was below 50% each time. The compound also gave an inhibition in experiment [11] below 50%.
Regarding `O=C(O)c1ccc(-c2cnc3c(c2)N(Cc2cc(Cl)ccc2C(F)(F)F)CCN3)cc1`, the inhibition in experiment [2], in experiment [5], in experiment [6], in experiment [8], in experiment [9] and in experiment [10] was below 50% in each case. In addition, the inhibition in [11] is below 50%.
`CN1CCN(c2ccc(-c3cnc4c(c3)N(Cc3cc(F)ccc3F)CCN4)cn2)CC1`: the inhibition in experiment [1], in [2], in [3], in experiment [4], in experiment [5] and in experiment [6] was below 50% each time. In addition, the inhibition in [7], in experiment [8], in experiment [9], in experiment [10], in experiment [11] and in [12] was below 50% throughout.
Regarding `O=C(c1ccc(-c2cnc3c(c2)N(Cc2cc(Cl)ccc2C(F)(F)F)CCN3)cc1)N1CCC(N2CCCC2)CC1`, the inhibition in experiment [2], in experiment [5], in experiment [6], in experiment [7], in experiment [8] and in experiment [9] was below 50% each time. Also, the inhibition in experiment [10] and in [11] was below 50% throughout.
Regarding `CN1CCN(c2ccc(-c3cnc4c(c3)N(Cc3c(F)ccc(F)c3Cl)CCN4)cn2)CC1`, the inhibition in experiment [1] is below 50%; in [2], below 50%; in experiment [3], below 50%; in [4], below 50%; in experiment [5] it was below 50%; in experiment [6], 82%. Further, the inhibition in experiment [7], in experiment [8], in [9], in experiment [10], in [11] and in experiment [12] was below 50% throughout.
For the compound `CC(=O)N1CCN(c2cc(-c3cnc4c(c3)N(Cc3cc(Cl)ccc3C(F)(F)F)CCN4)ccn2)CC1`, the inhibition in experiment [1], in experiment [2], in [3], in experiment [4], in experiment [5] and in experiment [6] was below 50% throughout. For the same compound, the inhibition in experiment [7], in [8], in [9], in [10], in experiment [11] and in experiment [12] was below 50% in each case.
Take `CN1CCN(c2ccc(-c3cnc4c(c3)N(Cc3cc(Cl)ccc3C(F)(F)F)CCN4)cn2)CC1`: the inhibition in experiment [1], in experiment [2], in experiment [3], in experiment [4], in [5] and in [6] was below 50% each time. The inhibition in experiment [7], in [8], in experiment [9], in experiment [10], in [11] and in experiment [12] was below 50% each time.
